Laboratory results: ChEMBL document CHEMBL3098034, “Synthesis and biological evaluation of α-hydroxyalkylphosphonates as new antimicrobial agents” (Bioorg Med Chem Lett, 2014)
Values after ≈ are worked out from the molar mass of the structure shown. Active and inactive are the calls of the source. The rule behind the calls is not given here.

How the values were obtained:
Escherichia coli [1] = assay: Antibacterial activity against multidrug-resistant Escherichia coli BW54 at 10 ug by disc diffusion method; type: functional
[2] = system: Stenotrophomonas maltophilia; assay: Antibacterial activity against multidrug-resistant Stenotrophomonas maltophilia D457R at 10 ug by disc diffusion method; type: functional; conditions: for zone of inhibition at 10 µg/disc: read-out: IZ
[3] = system: Acinetobacter haemolyticus; assay: Antibacterial activity against vancomycin-resistant Acinetobacter haemolyticus BW62 at 10 ug by disc diffusion method; type: functional
Staphylococcus aureus [4] = assay: Antibacterial activity against Staphylococcus aureus ATCC 29213 at 10 ug by disc diffusion method; type: functional
Pseudomonas aeruginosa [5] = assay: Antibacterial activity against multidrug-resistant Pseudomonas aeruginosa PAO1 at 10 ug by disc diffusion method; type: functional; conditions: for zone of inhibition at 10 µg/disc: read-out: IZ
Bacillus cereus [6] = assay: Antibacterial activity against Bacillus cereus ATCC 11778 at 10 ug by disc diffusion method; type: functional; conditions: for zone of inhibition at 10 µg/disc: read-out: IZ
Escherichia coli [7] = assay: Antibacterial activity against ESBL-producing Escherichia coli BW55 at 10 ug by disc diffusion method; type: functional; conditions: for zone of inhibition at 10 µg/disc: read-out: IZ
Bacillus cereus [8] = assay: Antibacterial activity against Bacillus cereus ATCC 11778 after 24 hrs by broth microdilution method; type: functional; conditions: ATCC 11778, 24 h
Outline: (§1)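 MIC (lowest concentration preventing growth) determined per CLSI specifications, with fosfomycin, ceftriaxone, ciprofloxacin and chloramphenicol run as reference drugs; S. aureus ATCC 29213 used as quality-control strain.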

[9] = system: Acinetobacter haemolyticus; assay: Bactericidal activity against vancomycin-resistant Acinetobacter haemolyticus BW62 after 24 hrs by CFU counting assay; type: functional; conditions: BW62, 24 h
Outline: (§2)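 MBC (lowest concentration killing the pathogen) determined per CLSI specifications, with fosfomycin, ceftriaxone, ciprofloxacin and chloramphenicol run as reference drugs; S. aureus ATCC 29213 used as quality-control strain.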

[10] = system: Stenotrophomonas maltophilia; assay: Antibacterial activity against multidrug-resistant Stenotrophomonas maltophilia D457R after 24 hrs by broth microdilution method; type: functional; outline: as §1
Staphylococcus aureus [11] = assay: Bactericidal activity against Staphylococcus aureus ATCC 29213 after 24 hrs by CFU counting assay; type: functional; conditions: ATCC 29213, 24 h; outline: as §2
Staphylococcus aureus [12] = assay: Bactericidal activity against methicillin-resistant Staphylococcus aureus BW61 after 24 hrs by CFU counting assay; type: functional; conditions: BW61, 24 h; outline: as §2
Escherichia coli [13] = assay: Bactericidal activity against multidrug-resistant Escherichia coli BW54 after 24 hrs by CFU counting assay; type: functional; conditions: BW54, 24 h; outline: as §2
[14] = system: Acinetobacter haemolyticus; assay: Antibacterial activity against vancomycin-resistant Acinetobacter haemolyticus BW62 after 24 hrs by broth microdilution method; type: functional; conditions: BW62, 24 h; outline: as §1
Escherichia coli [15] = assay: Bactericidal activity against ESBL-producing Escherichia coli BW55 after 24 hrs by CFU counting assay; type: functional; conditions: BW55, 24 h; outline: as §2
Bacillus cereus [16] = assay: Bactericidal activity against Bacillus cereus ATCC 11778 after 24 hrs by CFU counting assay; type: functional; conditions: ATCC 11778, 24 h; outline: as §2
Staphylococcus aureus [17] = assay: Antibacterial activity against Staphylococcus aureus ATCC 29213 after 24 hrs by broth microdilution method; type: functional; conditions: ATCC 29213, 24 h; outline: as §1
Escherichia coli [18] = assay: Antibacterial activity against ESBL-producing Escherichia coli BW55 after 24 hrs by broth microdilution method; type: functional; conditions: BW55, 24 h; outline: as §1
Pseudomonas aeruginosa [19] = assay: Bactericidal activity against multidrug-resistant Pseudomonas aeruginosa PAO1 after 24 hrs by CFU counting assay; type: functional; conditions: PAO1, 24 h; outline: as §2
Pseudomonas aeruginosa [20] = assay: Antibacterial activity against multidrug-resistant Pseudomonas aeruginosa PAO1 after 24 hrs by broth microdilution method; type: functional; conditions: PAO1, 24 h; outline: as §1
Staphylococcus aureus [21] = assay: Antibacterial activity against methicillin-resistant Staphylococcus aureus BW61 after 24 hrs by broth microdilution method; type: functional; conditions: BW61, 24 h; outline: as §1
[22] = system: Stenotrophomonas maltophilia; assay: Bactericidal activity against multidrug-resistant Stenotrophomonas maltophilia D457R after 24 hrs by CFU counting assay; type: functional; outline: as §2
Escherichia coli [23] = assay: Antibacterial activity against multidrug-resistant Escherichia coli BW54 after 24 hrs by broth microdilution method; type: functional; conditions: BW54, 24 h; outline: as §1
Human alphaherpesvirus 2 = assay: Antiviral activity against Herpes simplex virus 2 G; type: functional, organism-based; conditions: Human alphaherpesvirus 2, strain G

Compound	Activity (Escherichia coli [1])	Activity [2]	Activity [3]	Activity (Staphylococcus aureus [4])	zone of inhibition at 10 µg/disc (Pseudomonas aeruginosa [5]) [mm]	Activity (Escherichia coli [7])	Activity (Bacillus cereus [6])	MIC (Bacillus cereus [8]) [µg/mL]	MBC [9] [µg/mL]	MIC [10] [µg/mL]	MBC (Staphylococcus aureus [11]) [µg/mL]	MBC (Staphylococcus aureus [12]) [µg/mL]	MBC (Escherichia coli [13]) [µg/mL]	MIC [14] [µg/mL]	MBC (Escherichia coli [15]) [µg/mL]	MBC (Bacillus cereus [16]) [µg/mL]	MIC (Staphylococcus aureus [17]) [µg/mL]	MIC (Escherichia coli [18]) [µg/mL]	MBC (Pseudomonas aeruginosa [19]) [µg/mL]	MIC (Pseudomonas aeruginosa [20]) [µg/mL]	other results
CC1(C)COP(=O)([C@@](O)(CCl)c2ccccc2)OC1	inactive	inactive	inactive	inactive	6	inactive	–	–	–	–	–	–	–	–	–	–	–	–	–	–	zone of inhibition at 10 µg/disc (Bacillus cereus [6]): 7 mm
CC1(C)COP(=O)([C@@](C)(O)CCl)OC1	inactive	inactive	inactive	inactive	–	inactive	inactive	–	–	–	–	–	–	–	–	–	–	–	–	–	Activity (Pseudomonas aeruginosa [5]): inactive
CC1(C)COP(=O)([C@@](O)(CCl)c2ccc(Cl)cc2)OC1	inactive	inactive	inactive	inactive	–	–	inactive	64 (≈ 189 µM)	128 (≈ 377 µM)	64 (≈ 189 µM)	128 (≈ 377 µM)	128 (≈ 377 µM)	128 (≈ 377 µM)	64 (≈ 189 µM)	128 (≈ 377 µM)	128 (≈ 377 µM)	64 (≈ 189 µM)	64 (≈ 189 µM)	128 (≈ 377 µM)	128 (≈ 377 µM)	MIC (Staphylococcus aureus [21]): 64 µg/mL (≈ 189 µM); Activity (Pseudomonas aeruginosa [5]): inactive; MBC [22]: 256 µg/mL (≈ 755 µM); MIC (Escherichia coli [23]): 64 µg/mL (≈ 189 µM); zone of inhibition at 10 µg/disc (Escherichia coli [7]): 7 mm
C[C@@H]1O[C@@H]1P(=O)(O)O [FOSFOMYCIN]	–	–	–	–	–	–	–	32 (≈ 232 µM)	128 (≈ 927 µM)	256 (≈ 1850 µM)	64 (≈ 464 µM)	32 (≈ 232 µM)	32 (≈ 232 µM)	128 (≈ 927 µM)	128 (≈ 927 µM)	32 (≈ 232 µM)	8 (≈ 57.9 µM)	32 (≈ 232 µM)	64 (≈ 464 µM)	64 (≈ 464 µM)	MIC (Staphylococcus aureus [21]): 64 µg/mL (≈ 464 µM); MBC [22]: 256 µg/mL (≈ 1850 µM); MIC (Escherichia coli [23]): 32 µg/mL (≈ 232 µM)
O=P(Oc1ccccc1)(Oc1ccccc1)[C@](O)(CCl)c1ccc(Cl)cc1	–	–	–	–	10	–	–	32 (≈ 75.6 µM)	128 (≈ 302 µM)	32 (≈ 75.6 µM)	64 (≈ 151 µM)	64 (≈ 151 µM)	64 (≈ 151 µM)	64 (≈ 151 µM)	64 (≈ 151 µM)	32 (≈ 75.6 µM)	32 (≈ 75.6 µM)	32 (≈ 75.6 µM)	128 (≈ 302 µM)	128 (≈ 302 µM)	zone of inhibition at 10 µg/disc (Escherichia coli [1]; read-out: IZ): 9 mm; zone of inhibition at 10 µg/disc [2]: 11 mm; zone of inhibition at 10 µg/disc ([3]; read-out: IZ): 7 mm; MIC (Staphylococcus aureus [21]): 32 µg/mL (≈ 75.6 µM); zone of inhibition at 10 µg/disc (Staphylococcus aureus [4]; read-out: IZ): 9 mm; MBC [22]: 64 µg/mL (≈ 151 µM); MIC (Escherichia coli [23]): 64 µg/mL (≈ 151 µM); zone of inhibition at 10 µg/disc (Bacillus cereus [6]): 9 mm; zone of inhibition at 10 µg/disc (Escherichia coli [7]): 10 mm
Nc1ncnc2c1ncn2CCOCP(=O)(O)O [ADEFOVIR]	–	–	–	–	–	–	–	–	–	–	–	–	–	–	–	–	–	–	–	–	IC50 (Human alphaherpesvirus 2): 77 µM
CC1(C)COP(=O)([C@@]2(O)CCC[C@@H]2Cl)OC1	inactive	–	inactive	inactive	6	inactive	inactive	–	–	–	–	–	–	–	–	–	–	–	–	–	zone of inhibition at 10 µg/disc [2]: 6 mm
